Ends that are not written are not given here. * marks the point of attachment. FITC = O=C1OC2(c3ccc(O)cc3Oc3cc(O)ccc32)c2ccc(NC(=S)*)cc21
Legend:
[1] = system: STK40 kinase-homology domain (aa 22–339); experiment: Thermal shift assay; format: binding, human; details: summary statement (Highlights)
[2] = system: partially purified full-length STK40; details: single ATP concentration (0.2mM); ref Murphy et al., 2014; cited from earlier work
COP1 WD40 domain = experiment: Flag-immunoprecipitation; format: cell-based, human; details: 293T cells; anti-Flag IP, western blot anti-COP1; Figure 1C lanes 6–8
[3] = target: T1, purified human COP1 WD40 β propeller (386-731) (human, UniProt Q8NHY2 386-731); experiment: fluorescence polarisation
T1 sequence (Q8NHY2 386-731): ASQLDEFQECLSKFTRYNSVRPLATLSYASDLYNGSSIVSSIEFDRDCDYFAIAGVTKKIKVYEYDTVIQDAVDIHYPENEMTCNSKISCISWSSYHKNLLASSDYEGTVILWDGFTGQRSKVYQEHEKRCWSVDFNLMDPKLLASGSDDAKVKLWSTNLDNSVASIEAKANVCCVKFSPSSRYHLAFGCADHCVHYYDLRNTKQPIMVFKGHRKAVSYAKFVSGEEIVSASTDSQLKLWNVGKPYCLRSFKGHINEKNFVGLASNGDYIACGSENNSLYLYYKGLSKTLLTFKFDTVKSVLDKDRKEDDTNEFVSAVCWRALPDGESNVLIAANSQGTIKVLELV

[4] = target: COP1 WD40 domain (386–731); format: binding, human; details: same competition assay; 25 nM FITC-peptide, 1500 nM COP1 WD40 (386–731)
endogenous COP1 = experiment: Flag-immunoprecipitation in 293T cells: endogenous COP1; format: cell-based, human; details: anti-Flag IP, western blot anti-COP1, Figure 1C, black arrow
Procedure, shortened: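 Human 293T cells grown in standard medium were transiently transfected with Flag-tagged STK40 constructs in pcDNA3.0 plus COP1 in pTriEx1.1. Lysates and eluates were run on 4–20% gradient gels and immunoblotted for Flag and COP1.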

[5] = target: T1, purified human COP1 WD40 β propeller …; experiment: fluorescence polarisation; remark: listed apart in the source

In the case of `Nc1ncnc2c1ncn2[C@@H]1O[C@H](COP(=O)(O)OP(=O)(O)OP(=O)(O)O)[C@@H](O)[C@H]1O` [ATP], the “ATP binding by STK40 kinase homology domain” value [1] is given as “does not bind ATP” and the “ATP binding by full-length STK40” value [2] is given as “no ATP binding”.

With “SSLSGPLQVVPDI [12 residue peptide fused to GFP]” the “association with / recovery of COP1 WD40 domain” value (COP1 WD40 domain) was “recovers the COP1 WD40 domain, but less efficiently than full-length STK40”.

B1: purified STK40 KHD+20 (22-359) (domain or fragment, human, UniProt Q8N2I9 22-359, looked up)
chain: SGISGNNAKRAGPFILGPRLGNSPVPSIVQCLARKDGTDDFYQLKILTLEERGDQGIESQEERQGKMLLHTEYSLLSLLHTQDGVVHHHGLFQDRTCEIVEDTESSRMVKKMKKRICLVLDCLCAHDFSDKTADLINLQHYVIKEKRLSERETVVIFYDVVRVVEALHQKNIVHRDLKLGNMVLNKRTHRITITNFCLGKHLVSEGDLLKDQRGSPAYISPDVLSGRPYRGKPSDMWALGVVLFTMLYGQFPFYDSIPQELFRKIKAAEYTIPEDGRVSENTVCLIRKLLVLDPQQRLAAADVLEALSAIIASWQSLSSLSGPLQVVPDIDDQMSNAD
In the case of B1, the Ki [3] is reported as 1.2 ± 0.1 µM.

B2: KHD containing a C-terminal extension of 20 amino acids: KHD containing a C-terminal extension of 20 amino acids encompassing the COP1-binding peptide (protein)
chain: B1 chain
modifications: left off: His tag, N-terminal, cleaved
For B2, the “apparent Ki relative to isolated STK40 peptide (in words)” value [4] was “lower apparent Ki than the isolated peptide”.

B3: Full-length STK40: N-terminal Flag-tagged full-length STK40 (FLAG, HA tags in HeLa tandem IP) (protein)
chain: MKRRASDRGAGETSARAKALGSGISGNNAKRAGPFILGPRLGNSPVPSIVQCLARKDGTDDFYQLKILTLEERGDQGIESQEERQGKMLLHTEYSLLSLLHTQDGVVHHHGLFQDRTCEIVEDTESSRMVKKMKKRICLVLDCLCAHDFSDKTADLINLQHYVIKEKRLSERETVVIFYDVVRVVEALHQKNIVHRDLKLGNMVLNKRTHRITITNFCLGKHLVSEGDLLKDQRGSPAYISPDVLSGRPYRGKPSDMWALGVVLFTMLYGQFPFYDSIPQELFRKIKAAEYTIPEDGRVSENTVCLIRKLLVLDPQQRLAAADVLEALSAIIASWQSLSSLSGPLQVVPDIDDQMSNADSSQEAKVTEECSQYEFENYMRQQLLLAEEKSSIHDARSWVPKRQFGSAPPVRRLGHDAQPMTSLDTAILAQRYLRK
modifications: left off: Flag, N-terminal, kept
With B3 the “immunoprecipitation with endogenous COP1” value (endogenous COP1) was “immunoprecipitates with endogenous COP1”.

B4: KHD: construct of STK40 containing only the central kinase homology domain (KHD) (protein)
chain: SGISGNNAKRAGPFILGPRLGNSPVPSIVQCLARKDGTDDFYQLKILTLEERGDQGIESQEERQGKMLLHTEYSLLSLLHTQDGVVHHHGLFQDRTCEIVEDTESSRMVKKMKKRICLVLDCLCAHDFSDKTADLINLQHYVIKEKRLSERETVVIFYDVVRVVEALHQKNIVHRDLKLGNMVLNKRTHRITITNFCLGKHLVSEGDLLKDQRGSPAYISPDVLSGRPYRGKPSDMWALGVVLFTMLYGQFPFYDSIPQELFRKIKAAEYTIPEDGRVSENTVCLIRKLLVLDPQQRLAAADVLEALSAIIASWQSLS
modifications: left off: His tag, N-terminal, cleaved
For B4, the “association with / recovery of COP1 WD40 domain” value (COP1 WD40 domain) was “unable to recover detectable quantities of the COP1 WD40 domain”.

B5: STK40 peptide FITC-SSLSGPLQVVPD (peptide)
peptide: {FITC}-SSLSGPLQVVPD
With B5 the Kd [5] was 3.1 ± 0.6 µM.
